Several values for one entry are separate records, joined by “and”; a condition that tells them apart may be missing. Equal entries are not always repeated.
Legend:
Hsp70-Bag3 complex [1] = target: T1, Hsp70-Bag3 complex (Homo sapiens, UniProt P0DMV8); test: CE-LIF screen / dose response for inhibition of the Hsp70-Bag3 interaction; type: binding; conditions: for classification from electropherogram (artifact): 20 μM compound; for hit in CE screen, reconfirmed with repurchased compound by DRC: primary screen 20 μM, repurchased compound dose response
Method in brief: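 Incubated ≥15 min at ambient temperature with dry-spotted compound; unlabelled Hsp70 as positive control. Coated capillary, 10 cm, 25 °C, pH 7.5 phosphate/Tween buffer, 500 V/cm. LIF bound/free peak-area ratio; screen hits ≥3 SD.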

Hsp70-Bag3 complex [2] = target: T1, Hsp70-Bag3 complex; test: Flow cytometry protein interaction assay; type: binding; conditions: for cross-test of CE hit by DRC in FCPIA: repurchased compound, dose response; for result in original FCPIA screen: single concentration 20 μM, hit = inhibition ≥ 3 SD from negative controls
Method in brief: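 Biotinylated Hsp70 was immobilised on streptavidin polystyrene beads for 1 h, then mixed with Alexa Fluor 488-labelled Bag3 (30 nM final) and compound or DMSO. Unlabelled Hsp70 served as positive control. After 15 min, median bead-associated fluorescence was read by flow cytometry. Screen used 20 μM; hits ≥3 SD from negative controls.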

Hsp70 = conditions: cited from earlier work
[3] = 0.5 μM Hsp70–488 and 0.5 μM Bag3

T1 sequence (P0DMV8 whole entry, one chain of several): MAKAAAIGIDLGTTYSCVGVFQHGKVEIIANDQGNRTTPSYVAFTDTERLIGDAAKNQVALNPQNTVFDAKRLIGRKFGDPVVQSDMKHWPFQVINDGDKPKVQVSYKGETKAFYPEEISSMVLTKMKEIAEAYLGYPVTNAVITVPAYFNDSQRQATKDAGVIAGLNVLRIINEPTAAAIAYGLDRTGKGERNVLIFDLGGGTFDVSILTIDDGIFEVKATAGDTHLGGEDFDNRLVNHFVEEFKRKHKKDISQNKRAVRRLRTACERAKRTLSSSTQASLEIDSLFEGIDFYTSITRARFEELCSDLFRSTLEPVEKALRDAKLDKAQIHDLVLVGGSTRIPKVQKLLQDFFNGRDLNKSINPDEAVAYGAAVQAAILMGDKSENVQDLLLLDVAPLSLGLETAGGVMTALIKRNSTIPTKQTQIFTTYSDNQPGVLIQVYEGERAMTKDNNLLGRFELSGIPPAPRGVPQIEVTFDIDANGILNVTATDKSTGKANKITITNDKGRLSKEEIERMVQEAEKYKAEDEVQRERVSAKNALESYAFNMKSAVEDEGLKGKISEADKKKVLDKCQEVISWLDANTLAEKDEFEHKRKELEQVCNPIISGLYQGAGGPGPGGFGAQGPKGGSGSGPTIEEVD

Molecule	classification from electropherogram (artifact) (Hsp70-Bag3 complex [1]; [3])	hit in CE screen, reconfirmed with repurchased compound by DRC (Hsp70-Bag3 complex [1])	cross-test of CE hit by DRC in FCPIA (Hsp70-Bag3 complex [2])	result in original FCPIA screen (Hsp70-Bag3 complex [2])	other results
O=C(O[C@@H]1Cc2c(O)cc(O)cc2O[C@@H]1c1cc(O)c(O)c(O)c1)c1cc(O)c(O)c(O)c1 [Epigallocatechin gallate]	–	–	–	–	classification from electropherogram (Hsp70-Bag3 complex [1]; 15 μM compound, 0.5 μM Hsp70–488 and 0.5 μM Bag3): confirmed PPI inhibitor
O=C(O)CN(CC(=O)O)Cc1cc2c(cc1O)Oc1cc(O)c(CN(CC(=O)O)CC(=O)O)cc1C21OC(=O)c2ccccc21 [calcein]	identified as a fluorescent compound that interferes with detection of free Hsp70–488	–	–	–	–
CC1=C(O)C(=O)C=C2C1=CC=C1[C@@]2(C)CC[C@@]2(C)[C@@H]3C[C@](C)(C(=O)O)CC[C@]3(C)CC[C@]12C [celastrol]	–	found by CE	reconfirmed by FCPIA	missed in the original FCPIA screen	–
Oc1cc2c(cc1O)C1c3ccc(O)c(O)c3OCC1(O)C2 (centres unmarked) [haematoxylin]	identified as an aggregator	–	–	–	–
O=c1c(O)c(-c2cc(O)c(O)c(O)c2)oc2cc(O)cc(O)c12 [myricetin]	–	found by CE	reconfirmed by FCPIA	missed in the original FCPIA screen	known modulator of Hsp70 (Hsp70): known modulators of Hsp70
unlabeled Hsp70: unlabeled recombinant human Hsp70 (HSPA1) used as competitor and positive control	–	–	–	–	IC50 (decrease of bound to free peak area ratio) (Hsp70-Bag3 complex [1]; 0.5 μM Hsp70–488 and 0.5 μM Bag3 with increasing unlabeled Hsp70): 240 ± 3 nM and 240 nM
